The results in this text go back to ChEMBL document CHEMBL1914326, “Synthesis and anticonvulsant properties of new acetamide derivatives of phthalimide, and its saturated cyclohexane and norbornene analogs” (Eur J Med Chem, 2011).

For series [1], the system named is Rattus norvegicus. In words: Neurotoxicity in Sprague-Dawley albino rat assessed as motor impairment at 30 mg/kg, po by rotarod test. Type of series: toxicity, organism-based. Details: dose 30 mg/kg, route oral. To be noted: in vivo. The gist of the method: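 Male Sprague-Dawley rats in groups of four were given 30 mg/kg orally in 0.5% methylcellulose/water. Motor impairment was then assessed on the standardized minimal motor impairment rotorod test.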
In general terms: Falling from the rotarod earlier than controls is read as motor impairment.

Series [2] relates to Mus musculus. In words: Anticonvulsant activity in ip dosed CF1 albino mouse assessed as protection against maximal electroshock after 4 hrs. The format is functional. The note with it: read-out: MED. The method in brief: (§1)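 Male albino CF-1 mice in groups of eight received i.p. doses of 30, 100 and 300 mg/kg, suspended in 0.5% methylcellulose/water. Maximal electroshock seizures were tested at 0.5 and 4 h, with one additional 0.25 h reading at 100 mg/kg. The minimum dose giving protection was recorded. A dash means no activity at 300 mg/kg.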

In series [3] the test system is Mus musculus. In words: Anticonvulsant activity in CF1 albino mouse assessed as protection against subcutaneous pentylenetetrazole-induced seizures at 300 mg/kg, ip after 0.5 hrs. Type of series: functional, organism-based. Details: dose 300 mg/kg. The method in brief:
(§2)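 Male CF-1 mice in groups of eight were dosed i.p. at 30, 100 or 300 mg/kg in 0.5% methylcellulose/water. At 0.5 and 4 h, pentylenetetrazole 85 mg/kg (CD97 dose) was given s.c. This dose produces clonic seizures lasting at least 5 s. The minimum protective dose was recorded, with a top dose of 300 mg/kg.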

For series [4], the system named is Rattus norvegicus. As to the kind of experiment: Anticonvulsant activity in Sprague-Dawley albino rat assessed as protection against maximal electroshock at 30 mg/kg, po after 1 hr. Type of series: functional. The gist of the method:
(§3)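 Male Sprague-Dawley rats in groups of four received 30 mg/kg p.o. as a suspension in 0.5% methylcellulose/water. Maximal electroshock seizure protection was scored at 0.25, 0.5, 1, 2 and 4 h and reported as rats protected/rats tested.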

The subject of series [5] is Mus musculus. In words: Anticonvulsant activity in ip dosed CF1 albino mouse assessed as protection against maximal electroshock after 0.5 hrs. The format is functional. The note with it: read-out: MED. The method in brief: as §1
The test system of series [6] is Rattus norvegicus. In words: Anticonvulsant activity in Sprague-Dawley albino rat assessed as protection against maximal electroshock at 30 mg/kg, po after 2 hrs. Type of series: functional. The method in brief: as §3
Background: In the maximal electroshock model the usual endpoint is tonic extension of the hind limbs.

The subject of series [7] is Mus musculus. In words: Neurotoxicity in ip dosed CF1 albino mouse assessed as minimum dose required to cause motor impairment after 4 hrs by rotarod test. Type of series: toxicity, organism-based. To be noted: in vivo. The method in brief:
(§4)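 Acute neurotoxicity was scored on the minimal motor impairment rotorod test in male CF-1 mice. Animals in groups of eight were dosed i.p. at 30, 100 or 300 mg/kg in 0.5% methylcellulose/water and examined at 0.5 and 4 h. Untreated controls keep their balance on the rod for a prolonged time. The minimum dose causing impairment was recorded.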

Series [8] has as its system Rattus norvegicus. In words: Anticonvulsant activity in Sprague-Dawley albino rat assessed as protection against maximal electroshock at 30 mg/kg, po after 0.25 hrs. Type of series: functional. The method in brief: as §3
Series [9] has as its system Rattus norvegicus. In words: Anticonvulsant activity in Sprague-Dawley albino rat assessed as protection against maximal electroshock at 30 mg/kg, po after 4 hrs. Type of series: functional. The gist of the method: as §3
Series [10] has as its system Rattus norvegicus. In words: Anticonvulsant activity in Sprague-Dawley albino rat assessed as protection against maximal electroshock at 30 mg/kg, po after 0.5 hrs. The format is functional. The method in brief:
as §3

Series [11] concerns Mus musculus. In words: Neurotoxicity in ip dosed CF1 albino mouse assessed as minimum dose required to cause motor impairment after 0.5 hrs by rotarod test. The format is toxicity, organism-based. To be noted: in vivo. The gist of the method:
as §4

The subject of series [12] is Mus musculus. In words: Anticonvulsant activity in CF1 albino mouse assessed as protection against subcutaneous pentylenetetrazole-induced seizures at 300 mg/kg, ip after 4 hrs. The format is functional, organism-based. On the set-up: dose 300 mg/kg. The method in brief: as §2
Series [13] has as its system Mus musculus. In words: Anticonvulsant activity in CF1 albino mouse assessed as protection against maximal electroshock at 300 mg/kg, ip after 0.5 hrs. Type of series: functional, organism-based. Details: dose 300 mg/kg. The gist of the method: as §1
Series [14] relates to Mus musculus. In words: Neurotoxicity in CF1 albino mouse assessed as motor impairment at 300 mg/kg, ip after 4 hrs by rotarod test. Type of series: toxicity, organism-based. On the set-up: dose 300 mg/kg, route intraperitoneal. To be noted: in vivo. The method in brief: as §4
For series [15], the system named is Mus musculus. In words: Anticonvulsant activity in CF1 albino mouse assessed as protection against maximal electroshock at 300 mg/kg, ip after 4 hrs. On the set-up: dose 300 mg/kg. The format is functional, organism-based. The method in brief:
as §1

The subject of series [16] is Mus musculus. As to the kind of experiment: Neurotoxicity in ip dosed CF1 albino mouse assessed as minimum dose required to cause tremors after 0.5 hrs by rotarod test. The note with it: in vivo. The format is toxicity, organism-based.
Series [17] has as its system Mus musculus. As to the kind of experiment: Anticonvulsant activity in ip dosed CF1 albino mouse assessed as protection against subcutaneous pentylenetetrazole-induced after 0.5 hrs. The note with it: read-out: MED. Type of series: functional. The method in brief:
as §2

Series [18] has as its system Mus musculus. In words: Anticonvulsant activity in ip dosed CF1 albino mouse assessed as protection against subcutaneous pentylenetetrazole-induced after 4 hrs. The format is functional. The note with it: read-out: MED. The gist of the method:
as §2

Series [19] relates to Mus musculus. In words: Neurotoxicity in CF1 albino mouse assessed as unable to grasp rotarod at 300 mg/kg, ip after 4 hrs by rotarod test. On the set-up: dose 300 mg/kg, route intraperitoneal. The format is toxicity, organism-based. To be noted: in vivo. The gist of the method: as §4
Series [20] has as its system Mus musculus. In words: Neurotoxicity in CF1 albino mouse assessed as unable to grasp rotarod at 300 mg/kg, ip after 0.5 hrs by rotarod test. The format is toxicity, organism-based. Details: dose 300 mg/kg, route intraperitoneal. The note with it: in vivo. The method in brief: as §4
In series [21] the test system is Rattus norvegicus. In words: Anticonvulsant activity in po dosed rat assessed as protection against maximal electroshock. The format is functional.
The subject of series [22] is Mus musculus. In words: Neurotoxicity in CF1 albino mouse assessed as motor impairment at 300 mg/kg, ip after 0.5 hrs by rotarod test. The format is toxicity, organism-based. On the set-up: dose 300 mg/kg, route intraperitoneal. To be noted: in vivo. The method in brief:
as §4

Series [23] concerns Mus musculus. In words: Anticonvulsant activity in CF1 albino mouse assessed as protection against maximal electroshock at 100 mg/kg, ip after 0.25 hrs. The format is functional, organism-based. Details: dose 100 mg/kg. The method in brief: as §1

SMILES strings stand for the structures. Activity calls are given as the source filed them. The calls are words filed in the database; no cut-off is given here.

Consider `O=C1NC(=O)C(c2ccccc2)(c2ccccc2)N1` [PHENYTOIN], for which the Activity result in the series on Rattus norvegicus [1] was “Non-toxic”; in the series on Rattus norvegicus [4] it was 75%; in the series with Rattus norvegicus [6], 75%; in the series on Rattus norvegicus [8] it was 25%; in the series with Rattus norvegicus [9] it was 75%; with Rattus norvegicus [10], 100%. The minimal effective dose with Mus musculus [2] and in the series on Mus musculus [5] was 30 mg/kg in each case. In addition, the outcome in the series with Mus musculus [3] and in the series with Mus musculus [12] was inactive. Also, the MTC in the series on Mus musculus [7] and in the series on Mus musculus [11] was 100 mg/kg each time.

Consider `O=C(CN1C(=O)C2CCCCC2C1=O)N1CCN(c2cccc(Cl)c2Cl)CC1` (stereo not drawn), for which the outcome in the series with Mus musculus [13], with Mus musculus [3], in the series with Mus musculus [15] and in the series on Mus musculus [12] was inactive. For the same compound, the Activity entry in the series on Mus musculus [14] was “Non-toxic”; in the series with Mus musculus [16] it was “Toxic”.

As for `NC(=O)N1c2ccccc2C=Cc2ccccc21` [CARBAMAZEPINE], the minimal effective dose in the series with Mus musculus [2] is 100 mg/kg; in the series with Mus musculus [5], 30 mg/kg; with Mus musculus [17] it was 100 mg/kg; in the series on Mus musculus [18], 300 mg/kg. Further, the MTC in the series on Mus musculus [7] was 300 mg/kg; in the series with Mus musculus [11] it was 100 mg/kg.

With `O=C(CN1C(=O)c2ccccc2C1=O)N1CCN(c2ccc(F)cc2)CC1`, the Activity result in the series on Rattus norvegicus [1] is given as “Non-toxic”; in the series on Rattus norvegicus [4], 50%; in the series on Rattus norvegicus [6], 100%; in the series on Rattus norvegicus [8], 25%; in the series with Rattus norvegicus [9], 100%; in the series with Rattus norvegicus [10], 50%. Besides, the minimal effective dose is 100 mg/kg in the series on Mus musculus [2], 30 mg/kg in the series with Mus musculus [5], 300 mg/kg in the series with Mus musculus [17] and 300 mg/kg in the series on Mus musculus [18]. In addition, the MTC in the series on Mus musculus [7] and with Mus musculus [11] was 300 mg/kg throughout.

As to `O=C(CN1C(=O)c2ccccc2C1=O)N1CCOCC1`, the minimal effective dose in the series on Mus musculus [2] and with Mus musculus [5] was 100 mg/kg in each case. Further, the outcome in the series with Mus musculus [3] and with Mus musculus [12] was inactive. Further, the Activity entry in the series with Mus musculus [19] and with Mus musculus [20] was “Toxic” each time.

As usually defined, the ED50 is the dose at which the effect has come halfway, by size or by number of responders. Turning to `Nc1ccc(N2C(=O)c3ccccc3C2=O)c(Cl)c1`, the ED50 in the series on Rattus norvegicus [21] is 5.7 mg/kg.

`O=C1CC2(CCc3ccccc3C2)C(=O)N1CN1CCN(c2cccc(C(F)(F)F)c2)CC1` (stereo not drawn): in the series on Rattus norvegicus [21], the ED50 was found to be 9 mg/kg.

Regarding `O=C(CN1C(=O)C2C3C=CC(C3)C2C1=O)N1CCN(c2ccc(F)cc2)CC1` (stereo not drawn), the minimal effective dose with Mus musculus [2] and in the series on Mus musculus [5] was 100 mg/kg in each case. For the same compound, the outcome with Mus musculus [3] and in the series with Mus musculus [12] was inactive. In the series with Mus musculus [19], the Activity entry is given as “Toxic”. The MTC in the series on Mus musculus [11] is 300 mg/kg.

Consider `O=C(CN1C(=O)C2CCCCC2C1=O)N1CCN(c2ccc(F)cc2)CC1` (stereo not drawn), for which the Activity entry is recorded as “Non-toxic” with Rattus norvegicus [1]; “Non-toxic” in the series on Mus musculus [14]; “Non-toxic” with Mus musculus [22]; 25% in the series on Rattus norvegicus [4]; 0% in the series with Rattus norvegicus [6]; 0% in the series with Rattus norvegicus [8]. Also, the Activity in the series with Rattus norvegicus [9] stood at 0%; in the series on Rattus norvegicus [10], 50%. Further, the minimal effective dose in the series with Mus musculus [2] and in the series on Mus musculus [5] was 300 mg/kg throughout. In addition, the result in the series with Mus musculus [3] and in the series on Mus musculus [12] was inactive. Moreover, the outcome with Mus musculus [23] was Active.
